Active and inactive are the calls of the source. The calls are words filed in the database; no cut-off is given here.
Columns and labels:
Acetylcholinesterase [1] = molecular target: T1, Acetylcholinesterase (Electrophorus electricus, UniProt O42275); assay: Noncompetitive inhibition of electric eel AChE using acetylthiocholine chloride as substrate after 5 mins by Dixon plot analysis
A2058 = assay: Cytotoxicity against human A2058 cells; type: cell-based
HT-29 = assay: Cytotoxicity against human HT-29 cells; type: cell-based
MCF7 = assay: Cytotoxicity against human MCF7 cells; type: cell-based
[2] = tested on: Staphylococcus epidermidis; assay: Antimicrobial activity against Staphylococcus epidermidis ATCC 35984 assessed as inhibition of biofilm formation; type: functional, organism-based
[3] = tested on: Corynebacterium glutamicum; assay: Antimicrobial activity against Corynebacterium glutamicum ATCC 13032 after 24 hrs; type: functional; settings: ATCC 13032, 24 h
Summary of the method: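 Broth microdilution in Mueller Hinton broth at 37 °C. Compounds were dissolved in water and tested from 8 to 500 μg/mL against log-phase bacteria at a start of about 5 × 10⁵ cells per well. Growth was followed by optical density, with cecropin B (25 μM) as positive control. MIC was taken as the lowest concentration giving no change in optical density after 24 h at 37 °C.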

Pseudomonas aeruginosa = assay: Antimicrobial activity against Pseudomonas aeruginosa ATCC 27853 at 8 to 500 ug/ml after 24 hrs; type: functional, organism-based
Summary of the method: (§1)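 Broth microdilution in Mueller Hinton broth at 37 °C. Samples dissolved in H2O are mixed 1:1 with log-phase bacterial suspension, about 5 × 10⁵ cells per well, and tested at 8 to 500 μg/mL. Growth is followed by optical density. MIC is the lowest concentration giving no OD change after 24 h at 37 °C. Cecropin B (25 μM) serves as positive control.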

Staphylococcus aureus = assay: Antimicrobial activity against Staphylococcus aureus ATCC 9144 at 8 to 500 ug/ml after 24 hrs; type: functional, organism-based; summary of the method: as §1
Escherichia coli = assay: Antimicrobial activity against Escherichia coli ATCC 25922 at 8 to 500 ug/ml after 24 hrs; type: functional, organism-based; summary of the method: as §1
MRC5 = assay: Cytotoxicity against human MRC5 cells; type: cell-based
Acetylcholinesterase [4] = molecular target: T1, Acetylcholinesterase; assay: Inhibition of electric eel AChE using acetylthiocholine chloride as substrate after 5 mins by Ellman's method

T1 sequence (O42275 whole entry): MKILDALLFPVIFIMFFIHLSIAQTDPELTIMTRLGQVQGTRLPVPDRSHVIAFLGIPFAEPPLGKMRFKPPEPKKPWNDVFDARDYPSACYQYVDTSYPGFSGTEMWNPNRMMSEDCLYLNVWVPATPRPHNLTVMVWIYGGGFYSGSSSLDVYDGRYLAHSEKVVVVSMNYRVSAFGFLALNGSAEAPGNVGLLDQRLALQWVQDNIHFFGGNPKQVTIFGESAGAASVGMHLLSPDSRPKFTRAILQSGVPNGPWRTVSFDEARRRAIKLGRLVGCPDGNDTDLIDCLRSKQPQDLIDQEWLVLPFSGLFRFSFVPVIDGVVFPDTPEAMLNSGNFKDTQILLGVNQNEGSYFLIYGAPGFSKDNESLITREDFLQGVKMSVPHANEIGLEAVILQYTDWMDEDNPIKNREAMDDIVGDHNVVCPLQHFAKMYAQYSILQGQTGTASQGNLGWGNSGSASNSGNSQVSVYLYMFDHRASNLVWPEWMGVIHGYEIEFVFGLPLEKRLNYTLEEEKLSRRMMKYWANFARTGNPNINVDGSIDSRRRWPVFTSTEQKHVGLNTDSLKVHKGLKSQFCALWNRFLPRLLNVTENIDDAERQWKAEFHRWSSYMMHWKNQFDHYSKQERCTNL

COc1c(Br)cc(C(=O)OCC[N+](C)(C)C)cc1Br.[Cl-]
Ki (Acetylcholinesterase [1]): 90 µM
Activity (A2058): Non-toxic
Activity (HT-29): Non-toxic
Activity (MCF7): Non-toxic
inhibition [2]: inactive
MIC [3]: 500 µg/mL
Activity (Pseudomonas aeruginosa): inactive
Activity (Staphylococcus aureus): inactive
Activity (Escherichia coli): inactive
Activity (MRC5): Non-toxic
IC50 (Acetylcholinesterase [4]): 105 µM

COc1c(Br)cc(CC(=O)NCCCCC[N+](C)(C)C)cc1Br.[I-]
Ki (Acetylcholinesterase [1]): 20 µM
Activity (A2058): Non-toxic
Activity (HT-29): Non-toxic
Activity (MCF7): Non-toxic
inhibition [2]: inactive
MIC [3]: 250 µg/mL
Activity (Pseudomonas aeruginosa): inactive
Activity (Staphylococcus aureus): inactive
Activity (Escherichia coli): inactive
Activity (MRC5): Non-toxic
IC50 (Acetylcholinesterase [4]): 36 µM

From ChEMBL document CHEMBL3108678, “Isolation and synthesis of pulmonarins A and B, acetylcholinesterase inhibitors from the colonial ascidian Synoicum pulmonaria” (J Nat Prod, 2014)
